Measurements as given in ChEMBL document CHEMBL5154731, “Synthetic methodology-enabled discovery of a tunable indole template for COX-1 inhibition and anti-cancer activity” (Bioorg Med Chem, 2022).
Activity calls are given as the source filed them. The calls are words filed in the database; no cut-off is given here.

Legend:
Vero = assay: Cytotoxicity against African green monkey Vero cells assessed as reduction in cell viability at 2.5 to 500 uM measured after 72 hrs by MTS assay; assay type: toxicity, cell-based; conditions: chlorocebus sabaeus, dose 2.5-500 µM
How it was run: (§1)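 Cells seeded at 2000 to 4500/well on day 1. Next day, treated 72 h with drug at 2.5 to 500 μM from a 1% DMSO solution in medium (DMSO control), each in triplicate. All with 10% FBS. MTS reagent added for 2.5–3 h at 37 °C, absorbance at 490 nm; eight points averaged per concentration.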

HepG2 [1] = assay: Cytotoxicity against human HepG2 cells assessed as reduction in cell viability measured after 72 hrs by MTS assay; assay type: functional, cell-based; conditions: HepG2, 72 h; how it was run: as §1
A549 = assay: Cytotoxicity against human A549 cells assessed as reduction in cell viability measured after 72 hrs by MTS assay; assay type: functional, cell-based; conditions: A549, 72 h; how it was run: as §1
MCF7 = assay: Cytotoxicity against human MCF7 cells assessed as reduction in cell viability measured after 72 hrs by MTS assay; assay type: functional, cell-based; conditions: MCF7, 72 h; how it was run: as §1
[2] = Cytotoxicity against African green monkey Vero cells assessed as reduction in cell viability measured after 72 hrs by MTS assay; assay type: toxicity, cell-based; conditions: African green monkey (Chlorocebus sabaeus); how it was run: as §1
HeLa = assay: Cytotoxicity against human HeLa cells assessed as reduction in cell viability measured after 72 hrs by MTS assay; assay type: functional, cell-based; how it was run: as §1
DU-145 = assay: Cytotoxicity against human DU-145 cells assessed as reduction in cell viability measured after 72 hrs by MTS assay; assay type: functional, cell-based; conditions: DU-145, 72 h; how it was run: as §1
[3] = biological target: T1, Prostaglandin G/H synthase 1 (Ovis aries, UniProt P05979); assay: Inhibition of full-length ovine COX-1 using arachidonic acid as substrate preincubated for 5 mins followed by substrate addition and measured after 2 mins by colorimetry
T1 sequence (P05979 whole entry): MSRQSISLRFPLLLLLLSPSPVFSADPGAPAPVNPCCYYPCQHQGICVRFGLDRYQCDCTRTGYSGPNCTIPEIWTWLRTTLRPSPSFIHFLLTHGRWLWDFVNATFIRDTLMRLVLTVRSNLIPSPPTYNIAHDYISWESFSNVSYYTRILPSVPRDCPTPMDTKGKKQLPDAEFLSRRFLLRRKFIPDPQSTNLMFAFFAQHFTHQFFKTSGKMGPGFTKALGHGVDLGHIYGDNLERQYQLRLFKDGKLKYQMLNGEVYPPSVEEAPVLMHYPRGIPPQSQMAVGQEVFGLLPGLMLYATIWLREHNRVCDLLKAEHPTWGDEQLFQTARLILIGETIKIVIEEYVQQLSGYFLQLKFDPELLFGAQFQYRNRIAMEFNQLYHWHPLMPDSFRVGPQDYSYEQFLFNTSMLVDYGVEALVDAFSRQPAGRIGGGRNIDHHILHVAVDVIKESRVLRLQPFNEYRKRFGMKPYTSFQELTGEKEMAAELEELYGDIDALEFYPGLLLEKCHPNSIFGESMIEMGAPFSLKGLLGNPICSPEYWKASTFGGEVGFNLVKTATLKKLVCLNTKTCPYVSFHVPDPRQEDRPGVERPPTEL

MDA-MB-231 = assay: Cytotoxicity against human MDA-MB-231 cells assessed as reduction in cell viability measured after 72 hrs by MTS assay; assay type: functional, cell-based; conditions: MDA-MB-231, 72 h; how it was run: as §1
[4] = biological target: T2, Prostaglandin G/H synthase 1 (Ovis aries) (UniProt P05979); assay: Inhibition of full-length ovine COX-1 at 50 uM using arachidonic acid as substrate preincubated for 5 mins followed by substrate addition and measured after 2 mins by colorimetry relative to control; conditions: time 7.0 min
T2 sequence (whole entry): T1 sequence (P05979 whole entry)

[5] = biological target: T2, Prostaglandin G/H synthase 1 (Ovis aries); assay: Inhibition of full-length ovine COX-1 at 5 uM using arachidonic acid as substrate preincubated for 5 mins followed by substrate addition and measured after 2 mins by colorimetry relative to control; conditions: time 7.0 min
LNCaP = assay: Cytotoxicity against human LNCaP cells over expressing androgen receptor F876L mutant assessed as reduction in cell viability measured after 72 hrs by MTS assay; assay type: functional, cell-based; how it was run: as §1
HepG2 [6] = assay: Induction of apoptosis in human HepG2 cells assessed as increase in cleaved caspase-3 level at 75 uM measured after 20 hrs by Western blot analysis; assay type: functional, cell-based
How it was run: (§2)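 Hep-G2 (1 × 10^6/well) plated 48 h before treatment, then exposed 20 h to 0.1% DMSO solutions of compound (DMSO control). Cells washed in PBS and lysed in RIPA; 20–40 μg protein run on 4–20% gel at 150 V for 65 min, transferred to PVDF, blocked in 5% BSA. Probed overnight for cleaved and pro-caspase, Bcl-xL, Bcl-2, Bax and actin, then IRDye secondaries 1 h, with fluorescence quantification.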

HepG2 [7] = assay: Induction of apoptosis in human HepG2 cells assessed as down regulation of Bcl-xl expression at 75 uM measured after 20 hrs by Western blot analysis; assay type: functional, cell-based; how it was run: as §2
HepG2 [8] = assay: Induction of apoptosis in human HepG2 cells assessed as up regulation of Bax expression at 75 uM measured after 20 hrs by Western blot analysis; assay type: functional, cell-based; how it was run: as §2
HepG2 [9] = assay: Down regulation of AR expression in human HepG2 cells at 75 uM measured after 20 hrs by Western blot analysis; assay type: functional, cell-based
HepG2 [10] = assay: Induction of apoptosis in human HepG2 cells assessed as increase in ratio of Bax/Bcl-2 expression at 75 uM measured after 20 hrs by Western blot analysis; assay type: functional, cell-based; how it was run: as §2
HepG2 [11] = assay: Induction of apoptosis in human HepG2 cells assessed as decrease in Bcl-2 expression at 75 uM measured after 20 hrs by Western blot analysis; assay type: functional, cell-based; how it was run: as §2
HepG2 [12] = assay: Cell cycle arrest in human HepG2 cells assessed as increase in cell accumulation at G1/G0 phase at 100 uM measured after 24 to 48 hrs by propidium iodide staining based FACS analysis; assay type: functional; conditions: time 24-48 hrs
How it was run: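 Hep-G2 grown to 70% confluence in 10-cm dishes, treated in 0.1% DMSO medium for 24 or 48 h (0.1% DMSO control). Floating and trypsinized cells pooled, washed in PBS, fixed overnight at –20 °C in 70% ethanol, then 200 μg/mL RNase A for 30 min and 100 μg/mL propidium iodide for 30 min at room temperature. DNA content read by flow cytometry; two independent experiments in duplicate.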

Row | SMILES | inhibition [4] [%] | inhibition [5] [%] | Activity (Vero) | IC50 (HepG2 [1]) [µM] | IC50 (A549) [µM] | IC50 (MCF7) [µM] | IC50 at 72 h [2] [µM] | IC50 (HeLa) [µM] | IC50 (DU-145) [µM] | IC50 (MDA-MB-231) [µM] | IC50 (LNCaP) [µM] | also measured
1 | COc1ccc2c(C(=O)O)cn(C)c2c1C(=O)OCC(F)(F)F |  |  | Non-Toxic |  |  |  |  |  |  |  |  | 
2 | COc1ccc2c(Cc3cn(C)c4c(C(=O)OCC(F)(F)F)c(OC)ccc34)cn(C)c2c1C(=O)OCC(F)(F)F | 22.9 | < 20 | Non-Toxic |  |  |  |  |  |  |  |  | 
3 | Cc1ccc(-c2cc(C(F)(F)F)nn2-c2ccc(S(N)(=O)=O)cc2)cc1 [CELECOXIB] |  |  |  | 58.2 | 57.9 | 64.2 | 60.6 | 58.2 | 59.3 | 69.6 | 16.4 | Activity (HepG2 [6]): Active; Activity (HepG2 [7]): Active; Activity (HepG2 [8]): Active; Activity (HepG2 [9]): Active; Activity (HepG2 [10]): Active; Activity (HepG2 [11]): Active; Activity (HepG2 [12]): Active

Further lines, with some results ahead:

Row | inhibition [4] [%] | inhibition [5] [%] | SMILES | Activity (Vero) | IC50 (HepG2 [1]) [µM] | IC50 (A549) [µM] | IC50 (MCF7) [µM] | IC50 at 72 h [2] [µM] | IC50 (HeLa) [µM] | IC50 (DU-145) [µM] | IC50 (MDA-MB-231) [µM] | IC50 (LNCaP) [µM] | also measured
4 | < 20 | < 20 | COc1ccc2c(CO)cn(C)c2c1C(=O)NCC(F)(F)F |  | 58.2 | 164 | 273 | 229 | 110 | 144 | 253 | 99 | IC50 [3]: 85.8 µM
5 | < 20 | < 20 | COc1ccc2c(Cc3cn(C)c4c(C(=O)NCC(F)(F)F)c(OC)ccc34)cn(C)c2c1C(=O)NCC(F)(F)F | Non-Toxic |  |  |  |  |  |  |  |  | 
